The results in this text go back to ChEMBL document CHEMBL1122506, “Cardiac-slowing amidines containing the 3-thioindone group. Potential antianginal agents” (1983).

The test system of experiment [1] is Canis familiaris. The experiment in a line: Evaluated for the heart rate at dose 0.5 mg/kg in 4 animals by poldine tachycardia test. It counts as functional, Canis lupus familiaris. In outline:
(§1)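 Poldine tachycardia: dogs prepared surgically as in the triazine method; poldine methyl sulfate 0.5 mg/kg iv, then 30 min later test agent in increasing doses (0.5/1.0/2.5 mg/kg) at 30-min intervals; read-out is the maximum percent decrease in heart rate at each dose.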

Experiment [2] deals with Canis familiaris. Nature of the experiment: Change in heart rate at the above D50 dose in conscious dogs. It counts as functional, Canis lupus familiaris. In outline: (§2)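 Triazine tachycardia in conscious dogs: carotid artery and jugular vein catheterized with heparinized saline; 18 h after surgery, triazine vasodilator U20388 12 mg/kg po; about 1 h later, dog in sling with arterial pressure and ECG monitored. Test agent infused iv at 0.8 (mg/kg)/min to 30 mg/kg total. D50 = dose giving 50% of maximal slowing in that animal; ΔHR50 = heart-rate change at D50; CS index = %ΔHR50/D50.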

Experiment [3] relates to Canis familiaris. Nature of the experiment: Evaluated for the heart rate at dose 1.0 mg/kg in 4 animals by aminophylline-induced sinus tachycardia test. Type of experiment: functional, Canis lupus familiaris.
The species entered for experiment [4] is Canis familiaris. The experiment in a line: Cardiac slowing index was measured for potency and efficacy. Type of experiment: functional, Canis lupus familiaris. The procedure, abridged: as §2
Experiment [5] deals with Canis familiaris. Nature of the experiment: Evaluated for the heart rate at dose 5.0 mg/kg in 4 animals by aminophylline-induced sinus tachycardia test. Type of experiment: functional, Canis lupus familiaris.
The test system of experiment [6] is Canis familiaris. Nature of the experiment: Evaluated for the heart rate at dose 5.0 mg/kg in 4 animals by glucagon-induced tachycardia test. It counts as functional, Canis lupus familiaris.
Experiment [7] concerns Canis familiaris. Nature of the experiment: Evaluated for the heart rate at dose 1.0 mg/kg in 4 animals by glucagon-induced tachycardia test. It counts as functional, Canis lupus familiaris.
The subject of experiment [8] is Canis familiaris. Nature of the experiment: Dose required to achieve 50 % of maximal cardiac slowing in triazine tachycardia test in conscious dog. It counts as functional, Canis lupus familiaris. In outline:
as §2

Experiment [9] deals with Canis familiaris. The experiment in a line: Myocardial depression rating in anesthetized, ganglion-blocked dog; Weak activity.
For experiment [10], the system named is Canis familiaris. Nature of the experiment: Evaluated for the heart rate at dose 1.0 mg/kg in 4 animals by poldine tachycardia test. Type of experiment: functional, Canis lupus familiaris. The procedure, abridged:
as §1

For experiment [11], the system named is Canis familiaris. The experiment in a line: Evaluated for the heart rate at dose 2.5 mg/kg in 4 animals by aminophylline-induced sinus tachycardia test. It counts as functional, Canis lupus familiaris.
The subject of experiment [12] is Canis familiaris. Nature of the experiment: Evaluated for the heart rate at dose 2.5 mg/kg in 4 animals by glucagon-induced tachycardia test. Type of experiment: functional, Canis lupus familiaris.
The species entered for experiment [13] is Canis familiaris. Nature of the experiment: Percent decrease from the initial evaluated heart rate (percent delta HR50/HR0 x 100). Type of experiment: functional, Canis lupus familiaris. In outline:
as §2

The species named for experiment [14] is Canis familiaris. Nature of the experiment: Relative activity (fraction of the most active compound 24) was determined. It counts as functional, Canis lupus familiaris.
Experiment [15] deals with Canis familiaris. Nature of the experiment: Evaluated for the heart rate at dose 2.5 mg/kg in 4 animals by poldine tachycardia test. Type of experiment: functional, Canis lupus familiaris. The procedure, abridged:
as §1

Experiment [16] relates to Canis familiaris. Nature of the experiment: Myocardial depression in conscious dog; Moderate activity. Type of experiment: functional, Canis lupus familiaris, Myocardium.
The species entered for experiment [17] is Canis familiaris. The experiment in a line: Percent decrease from initial heart rate (percent delta HR50/HR0 x 100) in dogs. It counts as functional, Canis lupus familiaris. In outline: as §2
Experiment [18] is filed under the species Canis familiaris. Nature of the experiment: Cardiac slowing index of the compound. Type of experiment: functional, Canis lupus familiaris. In outline: as §2
In experiment [19] the test system is Canis familiaris. Nature of the experiment: Myocardial depression in anesthetized, ganglion-blocked dog; Moderate activity.
For experiment [20], the system named is Canis familiaris. Nature of the experiment: Evaluated for the heart rate at dose 1.0 mg/kg in 5 animals by glucagon-induced tachycardia test. It counts as functional, Canis lupus familiaris.
Experiment [21] deals with Canis familiaris. Nature of the experiment: Evaluated for the heart rate at dose 2.5 mg/kg in 5 animals by glucagon-induced tachycardia test. It counts as functional, Canis lupus familiaris.
In experiment [22] the test system is Canis familiaris. Nature of the experiment: Evaluated for the myocardial depression rating which is barely observable for the given compound in anesthetized, ganglion-blocked dog.
In experiment [23] the test system is Canis familiaris. Nature of the experiment: Evaluated for the heart rate at dose 5.0 mg/kg in 3 animals by aminophylline-induced sinus tachycardia test. Type of experiment: functional, Canis lupus familiaris.
The subject of experiment [24] is Canis familiaris. The experiment in a line: Evaluated for the heart rate at dose 2.5 mg/kg in 3 animals by aminophylline-induced sinus tachycardia test. It counts as functional, Canis lupus familiaris.
Experiment [25] deals with Canis familiaris. The experiment in a line: Evaluated for the heart rate at dose 1.0 mg/kg in 3 animals by aminophylline-induced sinus tachycardia test. It counts as functional, Canis lupus familiaris.
Experiment [26] is filed under the species Canis familiaris. Nature of the experiment: Evaluated for the dose required to achieve 50 % of the maximal cardiac slowing in the triazine tachycardia test. Type of experiment: functional, Canis lupus familiaris. In outline: as §2

Turning to `Cc1[nH]c2ccccc2c1SCC/N=C1\CCCN1C`, the “Max decrease in heart rate” value in the experiment with Canis familiaris [1] was 15%; with Canis familiaris [3], 12%; with Canis familiaris [5] it was 34%; in the experiment with Canis familiaris [6], 42%; in the experiment with Canis familiaris [7] it was 20%; with Canis familiaris [10] it was 25%. For the same molecule, the “Max decrease in heart rate” value came to 23% in the experiment with Canis familiaris [11], 29% in the experiment with Canis familiaris [12] and 30% with Canis familiaris [15]. For the same molecule, the “Delta HR50” value in the experiment with Canis familiaris [2] is given as -34 beats min-1; in the experiment listed under Canis familiaris [13], 20.2%. Further, the CS index in the experiment listed under Canis familiaris [4] was determined as 4.5. This molecule also returned a D50 with Canis familiaris [8] of 4.5 mg/kg. Besides, the MD in the experiment with Canis familiaris [9] came out at 2.5. For the same molecule, the Relative activity in the experiment filed under Canis familiaris [14] came to 0.14.

`CN1CCC/C1=N\CCSc1cn(C/C=C/c2ccccc2)c2ccccc12` registered an MD with Canis familiaris [16] of 3. Besides, the “Delta HR50” value in the experiment on Canis familiaris [2] is reported as -58 beats min-1; in the experiment filed under Canis familiaris [17] it was 23.5%. The same molecule showed a CS index in the experiment filed under Canis familiaris [4] of 3.8. The molecule also gave a D50 in the experiment with Canis familiaris [8] of 6.1 mg/kg. Besides, the Relative activity in the experiment filed under Canis familiaris [14] turned out to be 0.12.

As for `CCCCCCCCn1cc(SCC/N=C2\CCCN2C)c2ccccc21`, the “Delta HR50” value with Canis familiaris [2] is -32 beats min-1; in the experiment listed under Canis familiaris [17] it was 14.8%. The same molecule registered a D50 in the experiment with Canis familiaris [8] of 7.3 mg/kg. For the same molecule, the CS index in the experiment filed under Canis familiaris [18] was 2. The MD in the experiment on Canis familiaris [19] is 2.

On to `CCn1cc(SCC/N=C2\CCCN2C)c2ccccc21`, for which the “Max decrease in heart rate” value in the experiment with Canis familiaris [1] is listed as 18%; in the experiment with Canis familiaris [3], 27%; in the experiment with Canis familiaris [20] it was 28%; in the experiment with Canis familiaris [21], 46%; with Canis familiaris [5], 53%; in the experiment with Canis familiaris [10] it was 34%. Besides, the “Max decrease in heart rate” value in the experiment with Canis familiaris [11] came out at 43%; with Canis familiaris [15] it was 47%. For the same molecule, the “Delta HR50” value is recorded as -39 beats min-1 in the experiment on Canis familiaris [2] and 21.8% in the experiment filed under Canis familiaris [17]. Moreover, the CS index in the experiment filed under Canis familiaris [4] is listed as 27.2. The molecule also returned a D50 in the experiment with Canis familiaris [8] of 0.8 mg/kg. The same molecule returned an MD with Canis familiaris [9] of 2. In addition, the Relative activity in the experiment listed under Canis familiaris [14] came to 0.85.

As for `CC(C)COCC(CN(Cc1ccccc1)c1ccccc1)N1CCCC1` (centres undefined) [BEPRIDIL], the “Max decrease in heart rate” value with Canis familiaris [1] amounted to 10%; in the experiment with Canis familiaris [6], 45%; in the experiment with Canis familiaris [23] it was 39%; in the experiment with Canis familiaris [7], 16%; in the experiment with Canis familiaris [24] it was 23%; with Canis familiaris [25], 13%. Further, the “Max decrease in heart rate” value with Canis familiaris [10] is recorded as 18%; in the experiment on Canis familiaris [12] it was 30%; with Canis familiaris [15], 25%. Also, the “Delta HR50” value in the experiment with Canis familiaris [2] is -30 beats min-1; in the experiment filed under Canis familiaris [17], 14.8%. Also, the MD in the experiment with Canis familiaris [22] was 1. In addition, in the experiment listed under Canis familiaris [4], the CS index is 7.4. Moreover, the D50 with Canis familiaris [8] turned out to be 2 mg/kg. Moreover, the Relative activity in the experiment listed under Canis familiaris [14] is recorded as 0.23.

In the case of `CC(C)NCC(O)COc1cccc2ccccc12` (centres undefined) [PROPRANOLOL], the “Max decrease in heart rate” value with Canis familiaris [1] is 21%; with Canis familiaris [3], 24%; in the experiment on Canis familiaris [5], 37%; in the experiment on Canis familiaris [7] it was 3%; in the experiment on Canis familiaris [10], 32%; with Canis familiaris [11] it was 32%. Besides, the “Max decrease in heart rate” value with Canis familiaris [12] came to 9%; in the experiment on Canis familiaris [15], 38%. Also, the figures for the “Delta HR50” value with Canis familiaris [2] and in the experiment filed under Canis familiaris [17] were -66 beats min-1 and 28.5%, respectively. For the same molecule, the CS index in the experiment listed under Canis familiaris [4] was 4.2. The D50 in the experiment filed under Canis familiaris [26] stood at 6.7 mg/kg. In addition, the MD in the experiment on Canis familiaris [19] came to 3. In addition, in the experiment listed under Canis familiaris [14], the Relative activity is recorded as 0.13.
